Measurements pooled from the literature.
Compare with care: the assays were run in different laboratories.
OPRD1: Delta-type opioid receptor (OPRD1, Homo sapiens, UniProt P41143)
HTR3A: 5-hydroxytryptamine receptor 3A (HTR3A, Homo sapiens, UniProt P46098)
ADRA2A: Alpha-2A adrenergic receptor (ADRA2A, Homo sapiens, UniProt P08913)
OGT: UDP-N-acetylglucosamine--peptide N-acetylglucosaminyltransferase 110 kDa subunit (OGT, Homo sapiens, UniProt O15294)
gag-pol reverse transcriptase: Gag-Pol polyprotein, reverse transcriptase (gag-pol, Human immunodeficiency virus 1, UniProt P03366)

SMILES	target	test	test system	conditions	IC50 [µM]
CNC[C@@H](Cc1ccc(O)cc1)N1CCN(CCc2cccc(C)c2)[C@@H](C(C)C)C1	OPRD1	cell-free assay			> 10
C[C@H](N)Cn1ncc2ccc3c(c21)CCCO3	HTR3A	ligand displacement, radioligand			31.7
CNC[C@H](Cc1ccc(O)cc1)NC[C@H](Cc1ccc(O)cc1)NCC1CCCCCC1	OPRD1	cell-free assay			> 10
CCN(CC)C(=O)C1CN2CCc3cc(OC)c(OC)cc3C2CC1OC(C)=O (centres unmarked)	ADRA2A	calcium signal, antagonist			0.45
Cc1cc(C)nc(Nc2ncc(C(=O)NCCc3c(C)[nH]c4ccccc34)cn2)c1	Cytochrome P450 2C19 (CYP2C19, Homo sapiens, UniProt P33261)	enzyme activity, inhibitor	human, liver microsomes		11
CC[C@H](C)[C@H](NC(=O)[C@H](CO)NC(=O)[C@H](Cc1ccc(O)cc1)NC(=O)[C@H](CCCCN)NC(=O)[C@@H]1CCCN1C(=O)[C@H](CCSC)NC(=O)[C@H](Cc1ccccc1)NC(=O)[C@H](CCSC)NC(=O)[C@@H](NC(=O)[C@@H]1CCCN1C(=O)[C@H](Cc1ccccc1)NC(=O)[C@H](CC(=O)O)NC(=O)CNC(=O)[C@H](CCCCN)NC(=O)[C@@H](N)CCCCN)C(C)C)C(=O)N[C@H](C(=O)N[C@@H](Cc1ccccc1)C(=O)O)[C@@H](C)CC	OGT	enzyme activity, inhibitor, fluorescence			5.3
CN1CCN(C2=Nc3ccccc3Oc3ccc(Cl)cc32)CC1	HTR3A	ligand displacement, radioligand			0.377
CCCC[C@H](CNCc1ccccc1)N1CCN(CC(C)C)[C@H](Cc2ccc(O)cc2)C1	OPRD1	cell-free assay			> 10
CN1CCC(=C2c3ccccc3CCc3sccc32)CC1	ADRA2A	ligand displacement, radioligand			0.577
CCCCCCCCC[C@@H]1CC(=O)NCC(=O)N[C@H](Cc2ccc(O)cc2)C(=O)NCC(=O)N[C@@H](Cc2ccccc2)C(=O)O1	OPRD1	ligand displacement, radioligand			38
Cc1cn([C@H]2CC[C@@H](OC(C(=O)O)C(=O)O)C2)c(=O)[nH]c1=O	gag-pol reverse transcriptase	enzyme activity, inhibitor, radiometric			> 640
CC(C)Cc1ccc([C@H](C)C(=O)O)cc1	Histone acetyltransferase p300 (EP300, Homo sapiens, UniProt Q09472)	enzyme activity, inhibitor, mobility shift			~6000
CNC[C@@H](Cc1ccc(O)cc1)N1CCN(CCC2CC3CCC2C3)CC1 (some centres unmarked)	OPRD1	cell-free assay			> 10
CC(CCc1ccccc1)NC(C)C(O)c1ccc(O)cc1 (centres unmarked)	ADRA2A	ligand displacement, radioligand			9.39
Nc1c(S(=O)(=O)O)cc(Nc2ccc(Nc3nc(Cl)nc(Nc4cccc(S(=O)(=O)O)c4)n3)c(S(=O)(=O)O)c2)c2c1C(=O)c1ccccc1C2=O	P2X purinoceptor 2 (P2RX2, Homo sapiens, UniProt Q9UBL9)	calcium signal, antagonist			1.89
Cc1cc(/C=C/C#N)cc(C)c1Nc1ccnc(Nc2ccc(C#N)cc2)n1	gag-pol reverse transcriptase	enzyme activity, inhibitor			0.0214
CCC[C@H](CNC)NC[C@@H](CCC)NCC1CCC(C)CC1 (some centres unmarked)	OPRD1	cell-free assay			> 10
CC[C@H](C)[C@H](NC(=O)[C@H](CO)NC(=O)[C@H](Cc1ccc(O)cc1)NC(=O)[C@H](CCCCN)NC(=O)[C@@H]1CCCN1C(=O)[C@H](CCSC)NC(=O)[C@@H](N)Cc1ccccc1)C(=O)N[C@H](C(=O)N[C@@H](Cc1ccccc1)C(=O)O)[C@@H](C)CC	OGT	enzyme activity, inhibitor, fluorescence			120
CC(C)[C@H](CNCc1ccccc1)N1CCN(CCC2CC3CCC2C3)[C@@H](Cc2ccccc2)C1 (some centres unmarked)	OPRD1	cell-free assay			> 10
CCOC(=O)c1cncn1C(C)c1ccc(C2(C(F)(F)F)N=N2)cc1 (centres unmarked)	HTR3A	ion current, two-electrode voltage clamp		oocytes	9
